For 10 molecules, IC50 results are on record in ChEMBL document CHEMBL1153397, “Argifin; efficient solid phase total synthesis and evaluation of analogues of acyclic peptide” (Bioorg Med Chem, 2009).

The structures appear in SMILES notation. pIC50: −log10 of the molar value. *1 amine or outer side, *2 acyl side, *3 side chain or, on linkers, in order; H or OH if unused. Where a SMILES comes first, the peptide text is derived from it. Side-chain parts run from the residue outwards. [ ]: non-standard residue; d: D form. The star is where a group is joined. NMeF = CN[C@@H](Cc1ccccc1)C(=O)O; CO = O=C([*:1])[*:2]; OAll = C=CCO* A value given as a limit tells only on which side of the number the result lay.

Test [1] deals with T1, Chitinase C1 (Serratia marcescens, UniProt Q700B8).
T1 sequence (Q700B8 whole entry): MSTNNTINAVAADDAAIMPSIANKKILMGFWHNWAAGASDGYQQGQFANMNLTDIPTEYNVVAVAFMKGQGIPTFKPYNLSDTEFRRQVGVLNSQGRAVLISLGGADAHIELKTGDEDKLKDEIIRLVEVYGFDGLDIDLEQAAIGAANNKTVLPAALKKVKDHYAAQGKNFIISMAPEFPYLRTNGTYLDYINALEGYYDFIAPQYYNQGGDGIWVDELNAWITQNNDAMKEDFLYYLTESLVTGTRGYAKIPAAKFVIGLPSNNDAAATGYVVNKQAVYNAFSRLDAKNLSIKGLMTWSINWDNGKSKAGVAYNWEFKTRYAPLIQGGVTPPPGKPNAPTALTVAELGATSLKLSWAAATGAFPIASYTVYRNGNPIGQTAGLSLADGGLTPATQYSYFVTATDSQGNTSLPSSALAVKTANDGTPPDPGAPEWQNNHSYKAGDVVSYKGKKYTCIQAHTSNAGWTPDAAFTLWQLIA
As to the kind of experiment: Displacement of 4-methylumbelliferydiacetyl-chitobiose from Serratia marcescens ChiC. Put shortly:
(§1)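 Crude S. marcescens chitinase diluted in 0.1 M phosphate pH 7.0 (ChiA x10, ChiB x40, ChiC1 x4) was mixed with inhibitor in MeOH, buffer and 80 μM (solution added) 4-MU-(GlcNAc)2, then incubated 5 min. Fluorescence (ex 355/em 460 nm) was read every 60 s. The 4-methylumbelliferone production rate was corrected for each inhibitor's quenching using inhibitor plus 4MU mixtures. IC50 came from sigmoidal dose-response fits.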

Test [2] concerns the target Chitinase A (Serratia marcescens, UniProt P07254). The test is described as follows: Displacement of 4-methylumbelliferydiacetyl-chitobiose from Serratia marcescens ChiA. Put shortly: as §1
Test [3] has as its target T2, Chitinase B (Serratia marcescens, UniProt P11797).
T2 sequence (P11797 whole entry): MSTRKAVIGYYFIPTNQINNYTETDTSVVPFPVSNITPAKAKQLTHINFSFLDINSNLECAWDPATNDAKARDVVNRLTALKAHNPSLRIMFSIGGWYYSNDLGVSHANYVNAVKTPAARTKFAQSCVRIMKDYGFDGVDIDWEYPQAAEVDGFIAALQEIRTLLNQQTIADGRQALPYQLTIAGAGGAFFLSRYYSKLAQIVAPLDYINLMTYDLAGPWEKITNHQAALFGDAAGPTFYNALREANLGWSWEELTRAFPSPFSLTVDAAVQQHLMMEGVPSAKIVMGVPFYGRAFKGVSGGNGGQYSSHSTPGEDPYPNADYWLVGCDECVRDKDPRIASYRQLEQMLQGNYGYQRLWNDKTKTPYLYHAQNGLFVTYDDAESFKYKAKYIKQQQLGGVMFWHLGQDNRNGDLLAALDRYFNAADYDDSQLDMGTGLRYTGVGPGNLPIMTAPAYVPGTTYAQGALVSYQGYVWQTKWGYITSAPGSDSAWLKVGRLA
As to the kind of experiment: Displacement of 4-methylumbelliferydiacetyl-chitobiose from Serratia marcescens ChiB. The method, boiled down:
as §1

Sequence of Chitinase A (P07254 whole entry): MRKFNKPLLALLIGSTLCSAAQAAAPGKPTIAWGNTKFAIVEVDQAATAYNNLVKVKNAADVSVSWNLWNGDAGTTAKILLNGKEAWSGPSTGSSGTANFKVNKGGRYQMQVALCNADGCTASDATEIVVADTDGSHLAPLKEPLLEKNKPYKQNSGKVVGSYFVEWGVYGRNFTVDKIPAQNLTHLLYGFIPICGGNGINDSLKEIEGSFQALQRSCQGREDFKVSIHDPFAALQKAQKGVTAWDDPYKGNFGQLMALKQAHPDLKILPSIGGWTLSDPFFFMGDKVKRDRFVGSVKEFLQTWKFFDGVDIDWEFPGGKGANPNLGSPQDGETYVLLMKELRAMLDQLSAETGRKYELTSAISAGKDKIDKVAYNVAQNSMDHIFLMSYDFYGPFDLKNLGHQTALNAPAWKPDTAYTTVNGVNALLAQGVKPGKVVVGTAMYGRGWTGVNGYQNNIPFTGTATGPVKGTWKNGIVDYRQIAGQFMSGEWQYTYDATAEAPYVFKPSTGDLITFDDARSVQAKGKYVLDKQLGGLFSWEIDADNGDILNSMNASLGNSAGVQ

Turning to `CNC(=O)NC(=N)NCCC[C@H](NC(C)=O)C(=O)O`, the pIC50 in test [1] is under 4.52; in test [2], 4.51; in test [3], 3.59.
Take `CNC(=O)NC(=N)NCCC[C@H](NC(=O)[C@@H](C)NC(=O)[C@H](CC(=O)O)NC(C)=O)C(=O)N(C)[C@@H](Cc1ccccc1)C(=O)O`: the figures for the pIC50 in test [1], in test [2] and in test [3] were under 4.52, 5.08 and 4.52, respectively.
The corresponding values for `C=CCOC(=O)C[C@H](NC(=O)[C@H](Cc1ccccc1)N(C)C(=O)[C@H](CCCN=C(N)NC(=O)NC)NC(=O)[C@@H](C)NC(=O)[C@H](CC(=O)O)NC(C)=O)C(=O)O` are under 4.52, 5.96 and 6.00.
As for `CNC(=O)NC(N)=NCCC[C@H](NC(=O)[C@@H](C)NC(C)=O)C(=O)O`, the pIC50 was under 4.52 in test [1], 5.18 in test [2] and 4.19 in test [3].
Turning to `CNC(=O)NC(N)=NCCC[C@H](NC(=O)[C@@H](C)NC(=O)[C@H](CC(=O)O)NC(C)=O)C(=O)O`, the negative-log IC50 (pIC50) in test [1] is under 4.52; in test [2], 4.49; in test [3] it was 3.96.
As to `CNC(=O)NC(=N)NCCC[C@H](NC(C)=O)C(=O)N(C)[C@@H](Cc1ccccc1)C(=O)O`, the pIC50 in test [1] is under 4.52; in test [2] it was 6.12; in test [3], 5.43.
The corresponding values for `C=CCOC(=O)C[C@H](NC(=O)[C@H](Cc1ccccc1)N(C)C(=O)[C@H](CCCNC(=N)NC(=O)NC)NC(=O)[C@@H](C)NC(C)=O)C(=O)O` are under 4.52, 7.60 and 7.04.
Turning to `CNC(=O)NC(=N)NCCC[C@H](NC(=O)[C@@H](C)NC(C)=O)C(=O)N(C)[C@@H](Cc1ccccc1)C(=O)O`, the pIC50 in test [1] is under 4.52; in test [2], 7.05; in test [3], 5.57.
In the case of `C=CCOC(=O)C[C@H](NC(=O)[C@H](Cc1ccccc1)N(C)C(=O)[C@H](CCCNC(=N)NC(=O)NC)NC(C)=O)C(=O)O` (Ac-Arg([CO-NHMe])-[NMeF]-Asp(OAll)-OH), the results for the pIC50 in test [1], in test [2] and in test [3] were under 4.52, 6.85 and 6.89, respectively.
The corresponding values for `CNC(=O)NC(=N)NCCC[C@@H]1NC(=O)[C@@H](C)NC(=O)C[C@@H](C(=O)O)NC(=O)C[C@@H](C(=O)O)NC(=O)[C@H](Cc2ccccc2)N(C)C1=O` [ARGIFIN] are under 4.52, 7.60 and 5.19.

In general, pIC50 refers to the negative decadic logarithm of the IC50, by convention in mol/L. Higher therefore signals a small IC50.
